Laboratory results reported in ChEMBL document CHEMBL4177755, “Combating Drug-Resistant Fungi with Novel Imperfectly Amphipathic Palindromic Peptides” (J Med Chem, 2018).
Activity calls are given as the source filed them. The rule behind the calls is not given here.

Tests used:
[1] = Cytotoxicity against HEK293T cells assessed as cell viability at 2 to 32 uM after 24 hrs by MTT assay relative to control; assay type: cell-based, HEK-293T; conditions: human, read-out: Activity
Method in brief: (§1)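 MTT viability assay. RAW264.7 or HEK293T cells at (1.0−2.0) × 10^5 per well were exposed to a peptide concentration series for 24 h at 37 °C in 5% CO2. MTT was then added at 0.5 mg/mL final for 4 h; formazan was dissolved in DMSO and read at 570 nm. Results average three independent trials.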

RAW264.7 [2] = assay: Cytotoxicity against mouse RAW264.7 cells assessed as decrease in cell viability at 64 uM after 24 hrs by MTT assay relative to control; assay type: cell-based; conditions: raw264.7, 24 h; method in brief: as §1
[3] = Cytotoxicity against mouse RAW264.7 cells assessed as cell viability at 2 to 32 uM after 24 hrs by MTT assay relative to control; assay type: cell-based; conditions: read-out: Activity; method in brief: as §1
HEK-293T = assay: Cytotoxicity against HEK293T cells assessed as decrease in cell viability at 64 uM after 24 hrs by MTT assay relative to control; assay type: cell-based; conditions: human; method in brief: as §1
Escherichia coli [4] = assay: Induction of reactive oxygen species generation in Escherichia coli ATCC 25922 at 0.5 to 4 uM after 1 hr by DCFH-DA dye-based spectrofluorophotometric method; assay type: functional, organism-based
Method in brief: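 E. coli ATCC 25922 and C. albicans cgmcc 2.2086 cells were exposed to a range of peptide concentrations up to 32 μM. ROS levels were read by fluorescence and expressed relative to untreated cells. Values are mean ± SEM of three independent experiments.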

Lipid bilayer [5] = assay: Binding affinity to phosphatidylcholine/cholesterol large unilamellar vesicle assessed as induction of calcein leakage at 2 to 32 uM after 15 mins by spectrofluorophotometric method; conditions: 0.25 h
Method in brief: (§2)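 Large unilamellar vesicles were made from PG/CL/PE (2:1:7), PC/PE/PI/ergosterol (5:4:1:2) or PC/cholesterol (10:1), loaded with 70 mM calcein in Tris/NaCl/EDTA buffer at pH 7.4, frozen and thawed 20 times, and extruded through 100 nm filters. Free dye was removed by gel filtration, and peptide-induced calcein release was measured.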

Candida albicans [6] = assay: Induction of reactive oxygen species generation in Candida albicans cgmcc 2.2086 at 32 uM after 1 hr by DCFH-DA dye-based spectrofluorophotometric method relative to control; assay type: functional
Method in brief: (§3)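 Intracellular ROS in peptide-treated cells were compared with untreated cells; values are mean ± SEM of three independent experiments.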

Lipid bilayer [7] = assay: Binding affinity to phosphatidylcholine/phosphatidylethanolamine/phosphatidylinositol/ergosterol large unilamellar vesicle assessed as induction of calcein leakage after 15 mins by spectrofluorophotometric method
Method in brief: (§4)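 Compositions were PG/CL/PE 2:1:7 w/w/w (E. coli membrane mimic; lines 4,5) and PC/PE/PI/ergosterol 5:4:1:2 w/w/w/w (fungal membrane mimic; lines 2,3). Lipids underwent 20 freeze–thaw cycles and were extruded through 100 nm filters; free calcein was removed by gel filtration.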

RAW264.7 [8] = assay: Induction of endotoxin-neutralization in mouse RAW264.7 cells assessed as inhibition of LPS-induced nitric oxide production at 16 uM after 18 hrs by Griess assay relative to control; assay type: functional; conditions: RAW264.7, 18 h
Method in brief: (§5)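 RAW 264.7 cells were stimulated with 50 ng/mL LPS with or without peptide at various concentrations. TNF-α in supernatants was measured by ELISA and NO by Griess reagent. Mean ± SEM of three independent experiments, compared against LPS alone.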

Lipid bilayer [9] = assay: Binding affinity to phosphatidylglycerol/cardiolipin/phosphatidylethanolamine large unilamellar vesicle assessed as induction of calcein leakage at 32 uM after 15 mins by spectrofluorophotometric method relative to control; method in brief: as §4
Candida albicans [10] = assay: Induction of cell wall permeabilization in Candida albicans cgmcc 2.2086 assessed as increase in NPN uptake by fluorescence spectrophotometric method; assay type: functional, organism-based
Method in brief: (§6)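 Log-phase cells at OD600 0.2 in 5 mM HEPES (pH 7.4, 5 mM glucose) were preloaded with 10 μM NPN for 30 min, then peptide was added. Fluorescence (ex 350/em 420 nm) was followed until it plateaued and converted to % NPN uptake against initial and maximal fluorescence. Triplicate.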

RAW264.7 [11] = assay: Induction of endotoxin-neutralization in mouse RAW264.7 cells assessed as inhibition of LPS-induced TNFalpha secretion at 2 uM after 18 hrs by ELISA; assay type: functional, cell-based; method in brief: as §5
Escherichia coli [12] = assay: Induction of reactive oxygen species generation in Escherichia coli ATCC 25922 at 32 uM after 1 hr by DCFH-DA dye-based spectrofluorophotometric method relative to control; assay type: functional; method in brief: as §3
Escherichia coli [13] = assay: Antibacterial activity against Escherichia coli ATCC 25922 after 18 hrs in presence of 12.5% human heat-inactivated serum by broth dilution method; assay type: functional; conditions: ATCC 25922, 18 h
Candida albicans [14] = assay: Fungicidal activity against fluconazole-resistant Candida albicans 56452 at 0.5 times MFC after 30 passages; assay type: functional, organism-based
Method in brief: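 Resistance induction. C. albicans cultures were serially passaged by 100-fold dilution every 24 h in 2 mL RPMI 1640 containing sub-MFC peptide, and the MFC was retested at each passage. A control was passaged in RPMI 1640 alone.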

Escherichia coli [15] = assay: Change in membrane morphology in Escherichia coli ATCC 25922 assessed as loss of intracellular contents at MBC after 1 hr by transmission electron microscopy; assay type: functional, organism-based
Method in brief: (§7)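 E. coli ATCC 25922 or C. albicans cgmcc 2.2086 were treated with peptide at 1× MBC/MFC for 1 h alongside peptide-free controls, then imaged by AFM, SEM or TEM for membrane and ultrastructural changes.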

Candida albicans [16] = assay: Induction of membrane damage in Candida albicans cgmcc 2.2086 assessed as intracellular content leakage at MFC after 1 hr by atomic force microscopy; assay type: functional, organism-based; method in brief: as §7
Lipid bilayer [17] = assay: Binding affinity to phosphatidylcholine/phosphatidylethanolamine/phosphatidylinositol/ergosterol large unilamellar vesicle assessed as induction of calcein leakage at 32 uM after 15 mins by spectrofluorophotometric method relative to control; method in brief: as §4
Candida albicans [18] = assay: Antifungal activity against Candida albicans cgmcc 2.2086 in presence of 25% human heat-inactivated serum by broth dilution method; assay type: functional
Escherichia coli [19] = assay: Induction of cell wall permeabilization in Escherichia coli ATCC 25922 assessed as increase in NPN uptake by fluorescence spectrophotometric method; assay type: functional, organism-based; method in brief: as §6
Escherichia coli [20] = assay: Induction of cell wall permeabilization in Escherichia coli ATCC 25922 assessed as increase in NPN uptake at 2 uM by fluorescence spectrophotometric method relative to control; assay type: functional
Method in brief: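 Log-phase E. coli ATCC 25922 or C. albicans cgmcc 2.2086 at OD600 0.2 in 5 mM HEPES pH 7.4 with 5 mM glucose was preloaded 30 min with 10 μM NPN, then peptide was added. Fluorescence (ex 350, em 420 nm) was followed until it plateaued and converted to % uptake against a 100% reference. Run in triplicate.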

Candida albicans [21] = assay: Antifungal activity against Candida albicans cgmcc 2.2086 in presence of 12.5% human heat-inactivated serum by broth dilution method; assay type: functional
Lipid bilayer [22] = assay: Binding affinity to phosphatidylglycerol/cardiolipin/phosphatidylethanolamine large unilamellar vesicle assessed as induction of calcein leakage at 2 to 32 uM after 15 mins by spectrofluorophotometric method; method in brief: as §2

H-WWRRWRRWW-NH2
viability at 24 h, up to 32 µM [1]: 70 to 80%
Activity (RAW264.7 [2]): Toxic
viability at 24 h, up to 32 µM [3]: 70 to 80%
Activity (HEK-293T): Toxic

H-RWWRRWRRWWR-NH2
viability at 24 h, up to 32 µM [1]: 70 to 80%
Activity (RAW264.7 [2]): Toxic
viability at 24 h, up to 32 µM [3]: 70 to 80%
Activity (HEK-293T): Toxic

H-RRIRIIIRIRR-NH2
Activity (Escherichia coli [4]): inactive
Activity (Lipid bilayer [5]): Not Active
fold change (FC) (Candida albicans [6]): 14
Activity (Lipid bilayer [7]): Dose-dependent effect
inhibition at 16 µM (RAW264.7 [8]): 100%
Activity (Lipid bilayer [9]): 63%
Activity (Candida albicans [10]): Dose-dependent effect
inhibition (RAW264.7 [11]): Active
fold change (FC) (Escherichia coli [12]): 2
MIC (Escherichia coli [13]): 4 µM
Activity (Candida albicans [14]): Active
Activity (Escherichia coli [15]): Active
Activity (Candida albicans [16]): Active
Activity (Lipid bilayer [17]): 62%
MIC (Candida albicans [18]): 4 µM
Activity (Escherichia coli [19]): Dose-dependent effect
Activity (Escherichia coli [20]): >70%
MIC (Candida albicans [21]): 2 µM

CC[C@H](C)[C@H](NC(=O)CN)C(=O)NCC(=O)N[C@@H](C)C(=O)N[C@H](C(=O)N[C@@H](CC(C)C)C(=O)N[C@@H](CCCCN)C(=O)N[C@H](C(=O)N[C@@H](CC(C)C)C(=O)N[C@H](C(=O)N[C@H](C(=O)NCC(=O)N[C@@H](CC(C)C)C(=O)N1CCC[C@H]1C(=O)N[C@@H](C)C(=O)N[C@@H](CC(C)C)C(=O)N[C@H](C(=O)N[C@@H](CO)C(=O)N[C@@H](Cc1c[nH]c2ccccc12)C(=O)N[C@H](C(=O)N[C@@H](CCCCN)C(=O)N[C@@H](CCCNC(=N)N)C(=O)N[C@@H](CCCCN)C(=O)N[C@@H](CCCNC(=N)N)C(=O)N[C@@H](CCC(N)=O)C(=O)N[C@@H](CCC(N)=O)C(N)=O)[C@@H](C)CC)[C@@H](C)CC)[C@@H](C)O)[C@@H](C)O)C(C)C)C(C)C [MELITTIN]
Activity (Lipid bilayer [5]): Active
MIC (Candida albicans [18]): 32 µM
MIC (Candida albicans [21]): 32 µM
Activity (Lipid bilayer [22]): Active
